Laboratory results: ChEMBL document CHEMBL1133688, “Hunting the emesis and efficacy targets of PDE4 inhibitors: identification of the photoaffinity probe 8-(3-azidophenyl)-6- [(4-iodo-1H-1-imidazolyl)methyl]quinoline (APIIMQ)” (J Med Chem, 2000)

Key:
[1] = molecular target: 3',5'-cyclic-AMP phosphodiesterase 4A (Homo sapiens, UniProt P27815); assay: Inhibition of recombinant human PDE4A expressed in Sf9 cells
In short: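 Inhibition of the purified enzyme's catalytic activity (cAMP hydrolysis) was measured, and IC50 was derived.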

Homo sapiens = organism: Homo sapiens; assay: Inhibition of LPS-induced TNF-alpha secretion in human whole blood; assay type: functional
Cavia porcellus = organism: Cavia porcellus; assay: Bronchoconstriction effect in ovalbumin-induced guinea pig model; assay type: functional

Chain of 3',5'-cyclic-AMP phosphodiesterase 4A (P27815 whole entry): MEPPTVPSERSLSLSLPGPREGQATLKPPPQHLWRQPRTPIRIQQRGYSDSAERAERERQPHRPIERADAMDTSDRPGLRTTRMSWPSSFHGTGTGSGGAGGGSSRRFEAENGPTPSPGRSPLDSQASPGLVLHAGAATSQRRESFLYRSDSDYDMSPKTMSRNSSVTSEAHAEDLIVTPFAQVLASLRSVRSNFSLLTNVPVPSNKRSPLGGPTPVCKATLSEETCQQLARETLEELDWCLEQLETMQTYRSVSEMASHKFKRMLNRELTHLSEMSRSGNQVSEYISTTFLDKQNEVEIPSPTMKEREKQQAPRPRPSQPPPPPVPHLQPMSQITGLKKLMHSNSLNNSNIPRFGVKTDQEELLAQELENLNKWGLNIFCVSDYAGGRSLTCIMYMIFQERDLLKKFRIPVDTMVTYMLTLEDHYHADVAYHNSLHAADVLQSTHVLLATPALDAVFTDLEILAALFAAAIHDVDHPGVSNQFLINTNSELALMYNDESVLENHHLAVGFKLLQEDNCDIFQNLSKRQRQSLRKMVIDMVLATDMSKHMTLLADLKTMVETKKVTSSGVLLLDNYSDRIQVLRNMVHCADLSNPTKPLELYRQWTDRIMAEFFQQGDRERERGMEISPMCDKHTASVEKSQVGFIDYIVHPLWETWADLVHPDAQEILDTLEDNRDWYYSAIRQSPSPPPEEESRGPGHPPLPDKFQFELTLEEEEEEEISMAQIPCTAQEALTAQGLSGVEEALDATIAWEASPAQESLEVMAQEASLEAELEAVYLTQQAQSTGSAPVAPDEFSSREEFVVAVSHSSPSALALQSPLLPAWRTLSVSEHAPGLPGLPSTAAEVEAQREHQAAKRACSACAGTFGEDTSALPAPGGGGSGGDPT

SMILES | IC50 [1] [nM] | other results
O=C(c1ccccc1)c1cc(-c2cccc(I)c2)c2ncccc2c1 | 15 | 
[N-]=[N+]=Nc1ccc(I)c(-c2cc(Cc3ccncc3)cc3cccnc23)c1 | 3.3 | 
c1ccc(-c2cc(Cn3ccnc3)cc3cccnc23)cc1 | 9 | 
[N-]=[N+]=Nc1cc(-c2cccc(I)c2)c2ncccc2c1 | 28 | 
COc1ccc(C2CC(=O)N(Cc3cc(I)cc(C4(C(F)(F)F)N=N4)c3)C2)cc1OC1CCCC1 (centres undefined) | 35 | 
O=c1c2c(ncn2Cc2cc(I)cc(C3(C(F)(F)F)N=N3)c2)c2cccnc2n1-c1ccccc1 | 250 | 
COc1ccc([C@H](Cc2ccncc2)c2ccccc2)cc1OC1CCCC1 [CDP840] |  | Ki [1]: 4 nM

More lines, in order of falling IC50 [1], values ahead:

IC50 [1] [nM] | SMILES | other results
2.7 | [N-]=[N+]=Nc1cccc(-c2cc(I)cc3cccnc23)c1 | 
0.6 | O=c1c2c(ncn2Cc2ccccc2)c2cccnc2n1-c1ccccc1 | 
0.4 | [N-]=[N+]=Nc1cccc(-c2cc(Cn3cnc(I)c3)cc3cccnc23)c1 | IC50 (Homo sapiens): 2000 nM; ED50 (Cavia porcellus): 0.3 mg/kg
0.2 | [N-]=[N+]=Nc1cccc(-c2cc(Cc3ccncc3)cc3cccnc23)c1 | 
0.07 | O=[N+]([O-])c1cccc(-c2cc(Cc3ccncc3)cc3cccnc23)c1 | 
